Test results taken from ChEMBL document CHEMBL4513216, “Probing the Open Global Health Chemical Diversity Library for Multistage-Active Starting Points for Next-Generation Antimalarials” (ACS Infect Dis, 2020).

Experiment: Toxicity liver stage against HepG2, at 10uM
Assay type: cell-based
Set-up: test concentration 10 uM, cell line HepG2-A16-CD81EGFP
Settings: human, HepG2-A16-CD81EGFP cells; read-out: INHIBITION
Summary of the method: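 Uninfected HepG2-A16-CD81EGFP cells, 3 × 10^3 per well, 1536-well, plated on prespotted compound at 10 μM final, parasite-free screening media added to match infected plates; puromycin 10 μM positive, DMSO 0.5% negative; run in parallel with 48 h PbLuc assay at 37 °C, 5% CO2; viability by CellTiter-Glo luminescence, normalized to controls.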

COc1cccc2c3c(c(=O)[nH]c12)CCC(C)(C)O3
cytotoxicity at 10 µM: -1.43%

O=C(NCC(O)c1ccccc1)Nc1cccs1 (stereo unspecified)
cytotoxicity at 10 µM: 8.25%

O=c1ncn(-c2ccc(F)cc2)c2ncccc12
cytotoxicity at 10 µM: 0.946%

Cc1nc2ccccc2c(=O)n1Cc1nnnn1C1CC1
cytotoxicity at 10 µM: -13.8%

CC(C)CNC[C@H]1COCc2nc3cccnc3n21
cytotoxicity at 10 µM: -4.48%

CC(C)N1CCN2C(=O)N(C3CCCCC3)C[C@H]2C1
cytotoxicity at 10 µM: 1.2%

Cc1ccc(-c2noc([C@@H]3C[C@H](NC(=O)CC(C)(C)C)CN3C)n2)cc1
cytotoxicity at 10 µM: 7.35%

Cn1nnnc1SCC(=O)N1CCN(C(=O)C2CC2c2cccs2)CC1 (stereo unspecified)
cytotoxicity at 10 µM: 8.58%

O=C(CC1CCCCC1)N1CCOCC1CO (stereo unspecified)
cytotoxicity at 10 µM: -0.779%

CC(C)c1nnc(C2CCN(CC(=O)Nc3cccnc3)CC2)o1
cytotoxicity at 10 µM: -5.92%

O=C(Nc1cnn(C2CCOCC2)c1)c1ccc2c(c1)OCO2
cytotoxicity at 10 µM: 3.07%

Cc1ccsc1C(=O)N1CC2CC1(C(=O)NCc1ccco1)C2
cytotoxicity at 10 µM: -6.43%

COCc1nn(CC2CC2)c2c1CN(C(=O)c1ccno1)CC2
cytotoxicity at 10 µM: 10.4%

O=C(c1ccncc1)N1CCc2onc(CN3CCCC3)c2C1
cytotoxicity at 10 µM: -3.7%

Cc1cccc(N2CC[C@@H]3[C@@H](CO[C@H]3CNS(C)(=O)=O)C2)n1
cytotoxicity at 10 µM: 3.62%

CC(C)NC(=O)C1CN(C(=O)c2cccs2)CC12CCOCC2 (stereo unspecified)
cytotoxicity at 10 µM: -3.59%

c1ccc(-c2ncc3c(n2)C2(CCN(c4ncccn4)C2)COC3)cc1 (stereo unspecified)
cytotoxicity at 10 µM: 1.36%

Cn1cc(C2CC3(CCN(C(=O)c4cccs4)CC3)NC2=O)cn1 (stereo unspecified)
cytotoxicity at 10 µM: 1.27%

CO[C@H]1CN(C(=O)c2ccc(C)o2)[C@@H]2CCCO[C@H]12
cytotoxicity at 10 µM: -153%

CNc1oc(-c2cc(S(=O)(=O)N3CCCC3)c(C)o2)nc1C#N
cytotoxicity at 10 µM: 5.08%

COc1cccc(C2CC(=O)Nc3c2cnn3C(C)(C)C)c1 (stereo unspecified)
cytotoxicity at 10 µM: -8.54%

COCCN1C(=O)CCC12CCN(C(=O)NC(C)C)CC2
cytotoxicity at 10 µM: 4.45%

O=C(c1ccc[nH]1)N1C[C@H](OCc2cccnc2)[C@H]2COC[C@H]21
cytotoxicity at 10 µM: -10.4%

CCS(=O)(=O)Nc1ccn(Cc2c(F)cccc2Cl)n1
cytotoxicity at 10 µM: 7.77%

COc1cc(CC2CC(c3ccc4c(c3)OCO4)=NO2)cc2c1OCO2 (stereo unspecified)
cytotoxicity at 10 µM: 0.69%

c1ccc(Oc2nccnc2C2CCN(C3CCOCC3)CC2)cc1
cytotoxicity at 10 µM: 4.38%

Cc1nccc(C2CCCN(C(=O)c3cncnc3)C2)n1 (stereo unspecified)
cytotoxicity at 10 µM: 4.1%

CCOC(=O)c1n[nH]cc1-c1cncn1CCn1nc(C)c(Cl)c1C
cytotoxicity at 10 µM: -15.1%

NC(=O)CN1CCCC(c2nccnc2Oc2cccc(F)c2)C1 (stereo unspecified)
cytotoxicity at 10 µM: -17.1%

Cc1cccc(CC(=O)NC2CCN(C(=O)NC(C)(C)C)CC2)c1
cytotoxicity at 10 µM: -10.4%

Cn1ccnc1CN1CCCN(C(=O)C2(C#N)CCCCC2)CC1
cytotoxicity at 10 µM: -2.84%

Cc1ccn(Cc2nc(C(C)OCC(C)C)no2)c(=O)c1 (stereo unspecified)
cytotoxicity at 10 µM: 5.56%

CCC(CNS(=O)(=O)c1cccc(C(=O)OC)c1)N1CCCC1 (stereo unspecified)
cytotoxicity at 10 µM: -8.93%

CCOCCC(=O)Nc1cccc(Cl)c1C(N)=O
cytotoxicity at 10 µM: -8.59%

CCc1cnc(C(C)NC(=O)N2CCCN(CC(F)F)CC2)s1 (stereo unspecified)
cytotoxicity at 10 µM: -0.423%

Cc1cc(C(=O)N2CCNC(=O)CC2)c(C)n1CC(F)(F)F
cytotoxicity at 10 µM: 1.88%

CCn1cc(C(=O)NCC(C)(CC)N2CCOCC2)c2ccccc21 (stereo unspecified)
cytotoxicity at 10 µM: 6.13%

CC(NC(=O)Nc1cccnc1N1CCOCC1)c1ccccc1 (stereo unspecified)
cytotoxicity at 10 µM: 2.83%

Cc1ccc(CNC(=O)NC2CCC(O)CC2)c(N2CCCC2)c1 (stereo unspecified)
cytotoxicity at 10 µM: -16.4%

O=C(NCc1ccnc(OCC2CC2)c1)C1Cc2ccccc2O1 (stereo unspecified)
cytotoxicity at 10 µM: -0.483%

CN1CCN(C(=O)c2cccn2C)c2ccccc2C1
cytotoxicity at 10 µM: 7.28%

Cc1cc(F)cc2c(N3CCS(=O)(=O)CC3)c(C#N)cnc12
cytotoxicity at 10 µM: -16.7%

CCc1nsc(N2CCN(C(=O)COc3ccccc3)CC2)n1
cytotoxicity at 10 µM: -3.49%

COC(=O)CCNC(=O)c1ccc(NC(=O)N(C)CC(C)(C)C)cc1
cytotoxicity at 10 µM: 8.01%

Cc1cccc(-c2noc(CN3CCC(c4ccn[nH]4)CC3)n2)c1
cytotoxicity at 10 µM: 4.13%

Cc1cc(CN2CCc3cncnc3C2)on1
cytotoxicity at 10 µM: 4.13%

CCNC(=O)C1CCN(Cn2nc(-c3ccccc3)oc2=O)CC1
cytotoxicity at 10 µM: 11.5%

Cc1cnn(CC2CCCN2C(=O)CCc2c(C)nc(C)[nH]c2=O)c1 (stereo unspecified)
cytotoxicity at 10 µM: -2.79%

CC(C)NC(=O)c1nnn(-c2ccc(F)cc2)c1C1CC1
cytotoxicity at 10 µM: 12.1%

Cc1ccnc(N2CCC(NCCOc3ccccc3)CC2)n1
cytotoxicity at 10 µM: -1.21%

OC1CCN(c2ccc(CNc3nc4ccccc4o3)cc2F)CC1
cytotoxicity at 10 µM: 0.833%

CC(C)n1cc2cc(NC(=O)Cn3cnnn3)ccc2n1
cytotoxicity at 10 µM: -138%

Cc1cc(NC(C)C(=O)NCc2ccccc2)nc(-c2ccncc2)n1 (stereo unspecified)
cytotoxicity at 10 µM: 0.563%

CS(=O)(=O)CCCOc1cccc(-n2cccn2)c1
cytotoxicity at 10 µM: -9.22%

C1CCN(CCOC2CCNCC2)C1
cytotoxicity at 10 µM: 6.59%

O=C(NCC1(c2cccc(F)c2)CC1)N1CCC2(CCOC2)C1 (stereo unspecified)
cytotoxicity at 10 µM: 2.82%

CN(Cc1cccs1)c1cc(N2CCCC2CO)ncn1 (stereo unspecified)
cytotoxicity at 10 µM: 1.26%

CS(=O)(=O)c1cccc(S(=O)(=O)NC(=O)CCC2CCCCC2)c1
cytotoxicity at 10 µM: 0.848%

CCCSCC(=O)Nc1ncn(CC(=O)N2CCCCCC2)n1
cytotoxicity at 10 µM: -3.91%

Cc1cc(N2CCCC(OC(=O)CCc3cnn(C)c3)C2)nc(C)n1 (stereo unspecified)
cytotoxicity at 10 µM: 0.127%

Cn1cccc1C1CCCN1Cc1noc(C(C)(C)C)n1 (stereo unspecified)
cytotoxicity at 10 µM: -4.4%

CCOCCCC(=O)NCCC(=O)N1CCN(c2ccccn2)CC1
cytotoxicity at 10 µM: -4.76%

CC1CN(C)c2ccccc2CN1C(=O)CSc1ccncc1 (stereo unspecified)
cytotoxicity at 10 µM: -12.6%

CN(C)C1CCN(C(=O)c2n[nH]c3c2CCN(CC2CCC2)C3)CC1
cytotoxicity at 10 µM: 3.48%

CCn1cc2c(n1)C(COC)CN(C(=O)CCOc1ccccc1)C2 (stereo unspecified)
cytotoxicity at 10 µM: 0.234%

CCC[C@H]1CN(CCCO)C[C@@H]1NC(=O)Cn1cc(C)cn1
cytotoxicity at 10 µM: 1.39%

Cc1nc[nH]c1C(=O)N1CCC2(CC1)CN(CCN(C)C)C(=O)O2
cytotoxicity at 10 µM: 4.54%

Cc1ccccc1NC(=O)CNC(C)COc1ccccc1 (stereo unspecified)
cytotoxicity at 10 µM: -0.264%

CN(CC1CCCCO1)c1nc2c(cc1C(N)=O)CCC2 (stereo unspecified)
cytotoxicity at 10 µM: -5.64%

O=C1NCCN1CCNc1cc(-c2ccccc2)nc2ccnn12
cytotoxicity at 10 µM: -10.7%

NS(=O)(=O)CCCC(=O)N1CCC2(CC1)c1ccccc1CC2O (stereo unspecified)
cytotoxicity at 10 µM: 4.71%

O=C(CCc1cc2n(n1)CCCNC2)N1CCC(N2CCOC2=O)CC1
cytotoxicity at 10 µM: 6.05%

Nc1ncc(C(=O)N2CCC3(CCCO3)CC2)c(-c2ccccc2)n1
cytotoxicity at 10 µM: -156%

O=C(NCC1=CCCCC1)C(c1cccnc1)N1CCCC1 (stereo unspecified)
cytotoxicity at 10 µM: -3.78%

CC(=O)N[C@@H](C)C(=O)NCc1cccnc1Oc1ccccc1F
cytotoxicity at 10 µM: -3.53%

CCN1CCN(S(=O)(=O)N2CCc3ccccc3C2)[C@H]2CS(=O)(=O)C[C@H]21
cytotoxicity at 10 µM: -4%

c1ccc(-c2noc(CCNC3CCOC4(CCOCC4)C3)n2)nc1 (stereo unspecified)
cytotoxicity at 10 µM: -6.5%

CC(C)N1CC(c2ncc(-c3ccc4c(c3)OCCO4)[nH]2)CC1=O (stereo unspecified)
cytotoxicity at 10 µM: 0.166%

Cc1nc2ccccc2n1Cc1cc(C(=O)N(C)C2CCOC2)n[nH]1 (stereo unspecified)
cytotoxicity at 10 µM: 4.91%

CCc1ccccc1OCCCN(C)C(=O)C1CCCN1C(N)=O (stereo unspecified)
cytotoxicity at 10 µM: 0.369%

CCc1cnc(C)nc1NCCc1nc(N)cc(O)n1
cytotoxicity at 10 µM: -0.264%

Cc1nc(CNC(=O)CC2C(=O)NCCN2CCC(C)C)n[nH]1 (stereo unspecified)
cytotoxicity at 10 µM: -4.44%

Cc1nc(NCCC23CCCN2CCC3)cc(C2CCNCC2)n1
cytotoxicity at 10 µM: 8.37%

CCN1CC(C(=O)N2CCC(Oc3ccccc3C)CC2)CC1=O (stereo unspecified)
cytotoxicity at 10 µM: -12.1%

Cc1ccc(NC2CCN(C(=O)c3ccncc3)CC2)nn1
cytotoxicity at 10 µM: 8.85%

CC(Cn1cccn1)NC(=O)Nc1nncs1 (stereo unspecified)
cytotoxicity at 10 µM: -1.86%

Cc1nn(C)c(C)c1C1CCCN1C(=O)CCNS(C)(=O)=O (stereo unspecified)
cytotoxicity at 10 µM: -26%

CC(=O)N1CCCN(C(=O)NCc2cccnc2OC(C)C)CC1
cytotoxicity at 10 µM: -5.5%

Clc1ccc(-c2nnc(CNCCn3cccn3)o2)c(Cl)c1
cytotoxicity at 10 µM: -4.86%

CCOc1ccc(C#N)cc1NCC(=O)OC
cytotoxicity at 10 µM: -19.2%

Cc1nc(C)n(CC2CCCN2CCC(=O)NC2CCCC2)n1 (stereo unspecified)
cytotoxicity at 10 µM: -10.4%

c1ccc(-c2nc(CN3CCn4c(nnc4C4CC4)C3)co2)cc1
cytotoxicity at 10 µM: -2.18%

COc1c(C2CCCN2Cc2noc(C)n2)c(C)nn1C (stereo unspecified)
cytotoxicity at 10 µM: -12.5%

CCN(CCC1CCN(C(=O)NCc2nncn2CC)CC1)CC1CC1
cytotoxicity at 10 µM: -2.75%

Cc1ccc(C(=O)Nc2ccc(S(=O)(=O)/N=C3\CCCN3C)cc2)s1
cytotoxicity at 10 µM: 0.174%

CCOc1ncccc1C(=O)NC1CCCN(c2ncccn2)C1 (stereo unspecified)
cytotoxicity at 10 µM: -23.5%

CN(Cc1cccc(C(N)=O)c1)CC1CCCN1c1cccnn1 (stereo unspecified)
cytotoxicity at 10 µM: -9.75%

CN1CC(C(=O)NCc2cccnc2-n2cccn2)CC1=O (stereo unspecified)
cytotoxicity at 10 µM: -6.18%

CCn1cnnc1C1CCN(C(=O)COc2ccc(Cl)cc2)CC1
cytotoxicity at 10 µM: -3.39%

CC(C)c1cc(NC(=O)c2ccc(NC3CC3)nc2)[nH]n1
cytotoxicity at 10 µM: -8.9%

CNC(=O)[C@@H](c1ccccc1OC)N1CCC[C@H]1C(=O)N1CCC1
cytotoxicity at 10 µM: 1.44%

CC(C)(C)NC[C@@H]1CCC[C@@H]2CN(Cc3csnn3)C[C@@H]21
cytotoxicity at 10 µM: -134%

CC(C)CN1C[C@@H]2C(=O)N(C)C3(CCN(C(=O)C(C)C)CC3)[C@@H]2C1
cytotoxicity at 10 µM: 6.88%

CN(C)CCN1C(=O)CCC12CCCN(C(=O)c1cccnc1)CC2 (stereo unspecified)
cytotoxicity at 10 µM: -6.78%

CNC(=O)c1cc2c(nc1NCC(C)C)CCN(c1ccncn1)CC2
cytotoxicity at 10 µM: 7.95%

CCC(=O)N1CCC2(CC1)C(=O)N(Cc1cccnc1)CCN2C
cytotoxicity at 10 µM: 2.17%

COC1COC2(CCN(Cc3ccccc3Cl)CC2)C1 (stereo unspecified)
cytotoxicity at 10 µM: -14.1%

CCN(C)c1ncnc2c1CCN(Cc1nccs1)CC2
cytotoxicity at 10 µM: -2.46%

CN1CCN(C[C@@H]2OC[C@H]3CN(CCc4ccccc4)CC[C@H]32)CC1
cytotoxicity at 10 µM: 8.84%

O=c1ccc2c([nH]1)CCC(NCc1ccc3c(c1)OCO3)C2 (stereo unspecified)
cytotoxicity at 10 µM: 6.69%

O=C(CSc1ccccn1)N1C[C@@H]2CC[C@H]1CN(Cc1cscn1)C2
cytotoxicity at 10 µM: 1.93%
